Most compounds without a hit are left out; they make up all but 3.9% or so of the library.
OX1R antag-1 – OX1R (human) antagonism; inhibition, % at 6.6 µM; AID 485270; OX1R-expressing cells, FRET antagonist read-out; O43613; hit rate 1.8% among 330,000; in the data active = inhibition mostly above about 38%, no sharp cut-off; inactive = mostly below about 40%
Target sequence (O43613 whole entry, looked up): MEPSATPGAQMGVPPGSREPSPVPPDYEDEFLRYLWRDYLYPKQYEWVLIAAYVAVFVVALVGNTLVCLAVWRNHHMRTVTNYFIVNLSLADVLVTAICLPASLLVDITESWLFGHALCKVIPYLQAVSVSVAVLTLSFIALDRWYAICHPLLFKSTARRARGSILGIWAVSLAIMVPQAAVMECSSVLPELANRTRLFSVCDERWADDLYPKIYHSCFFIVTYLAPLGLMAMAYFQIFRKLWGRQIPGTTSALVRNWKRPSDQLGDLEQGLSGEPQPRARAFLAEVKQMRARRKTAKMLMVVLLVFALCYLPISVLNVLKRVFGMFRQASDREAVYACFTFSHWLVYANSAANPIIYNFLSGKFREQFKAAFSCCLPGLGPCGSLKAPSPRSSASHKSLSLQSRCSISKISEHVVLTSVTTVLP
OX1R antag-2 – antagonists of human orexin 1 receptor; CHO/OX1R cells, Fluo-8 calcium fluorescence, orexin A; inhibition, % at 5 µM; hit rate 0.43% among 330,000;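 active = inhibition above its plate's threshold, mean inhibition of all tested compounds on the plate plus 3 SD, cut at about 37% in these data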
TAAR1 antagonist – antagonists of human TAAR1; hit rate 1.5% among 360,000; inhibition, % at 3 µM; AID 624466; CHO RD-HGA16 TAAR1, Fluo-8 calcium fluorescence, antagonist; Q96RJ0;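 active = inhibition above a per-plate cutoff, the mean inhibition of test compounds on that plate plus 3 SD, cut at about 49% in these data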
Target sequence (Q96RJ0 whole entry, looked up): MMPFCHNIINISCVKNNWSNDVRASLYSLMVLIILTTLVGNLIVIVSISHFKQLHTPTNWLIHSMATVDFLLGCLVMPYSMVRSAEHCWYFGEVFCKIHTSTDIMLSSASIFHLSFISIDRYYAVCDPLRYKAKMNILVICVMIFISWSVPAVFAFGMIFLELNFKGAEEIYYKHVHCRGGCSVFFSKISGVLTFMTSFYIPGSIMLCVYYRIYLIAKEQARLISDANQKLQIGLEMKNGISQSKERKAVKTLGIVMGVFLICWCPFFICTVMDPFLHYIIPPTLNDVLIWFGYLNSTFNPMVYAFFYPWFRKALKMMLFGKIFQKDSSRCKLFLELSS
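System: CHO RD-HGA16 cells bearing hTAAR1. Reagent: EC80 β-phenethylamine stimulus. Schedule: seeding 17-24 h prior, 75-min 37 °C, 30-min RT dye loading. Signal: Fluo-8 intracellular calcium dye fluorescence, real-time kinetic reads. Read-out: % inhibition from peak post-agonist over basal fluorescence ratio. Benchmarks: vehicle wells and EC80 agonist wells. Replicates: n of 1.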
CHO parental Ca – signal in parental CHO cells, OX1R antagonist counter-screen. AID 463079. hit rate 0.63% among 330,000. parental CHO-K1, ATP-induced calcium, Fluo-8 fluorescence. inhibition, % at 5.6 µM;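 active = inhibition above that plate's mean sample inhibition plus 3 SD, cut at about 26% in these data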
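material = parental CHO cells | also added = ATP as calcium-mobilizing challenge | dosing = single point at 5.6 µM | detection = intracellular calcium via Fluo-8 no-wash fluorescent dye | read-out = % inhibition | benchmarks = low control ATP plus DMSO, high control DMSO only | repeats = one well per compound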
TAAR1 agonist – human TAAR1 agonism; Q96RJ0; CHO RD-HGA16 TAAR1, Fluo-8 calcium fluorescence; vehicle wells 0%, saturating PEA agonist 100%; activation, % at 3 µM; hit rate 0.99% among 360,000;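 active = activation above the mean activation of all test compounds in the run plus 3 SD, cut at about 38% in these data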
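Assay system: CHO-derived RD-HGA16 cells with stable Gα16 and human TAAR1; timing: 17-24 h seeding, 75 min 37 °C dye, 30 min RT; read-out: % activation from peak over basal fluorescence ratio, DMSO-to-PEA scaled; measured by: kinetic Fluo-8 calcium fluorescence; benchmarks: low control DMSO, high control PEA (EC100); doses: 3 µM single concentration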
TAAR1 nonsel count – counter-screen for TAAR1 antagonists: nonselective antagonists; shares compounds with TAAR1 antagonist; counterscreen cell line, calcium fluorescence, antagonist mode; inhibition, % at 3 µM; hit rate 77% among 2,400; AID 651780; in the data active = inhibition above about 22%;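 note: CHO-Ga16 host cells stimulated with ATP at an EC80 level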
TAAR1 ant conf – confirmation of human TAAR1 antagonists; shares compounds with TAAR1 antagonist; TAAR1-expressing cells, fluorescence antagonist read-out; inhibition, % at 3 µM; hit rate 40% among 2,400; in the data active = inhibition above about 49%;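 note: CHO-Ga16 host cells challenged with agonist PEA near its EC80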
Ga16 ag counter – counter-screen for TAAR1 antagonists: nonselective Ga16 agonists | shares compounds with TAAR1 antagonist | Ga16-expressing cells, calcium fluorescence, agonist counterscreen | activation, % at 3 µM | hit rate 18% among 2,400; in the data active = activation above about 12%
TAAR1 ag count – activates human TAAR1 in antagonist counter-screen; shares compounds with TAAR1 antagonist; hit rate 2% among 2,400; activation, % at 3 µM; hTAAR1 cell line, fluorescence activation, agonist mode; AID 651955; in the data active = activation above about 37%;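 note: CHO cells stably expressing TAAR1 with calcium dye readout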
Large screens that a line does not name were inactive (follow-up assays come after a bar, where shown).

COc1ccc(NC(=O)c2ccc(-c3ccccc3)cc2)cc1S(=O)(=O)N1CCOCC1	TAAR1 antagonist 86.5 | TAAR1 nonsel count 47.4 | TAAR1 ant conf 60.9 | Ga16 ag counter 14.0 | TAAR1 ag count inactive
COc1cccc(/C=N/NC(=O)c2c(-c3ccccc3)noc2C)c1OC	none
CC(C)c1[nH]nc2c1C(c1ccc3c(c1)OCO3)NC2=O (stereo unspecified)	none (no result: OX1R antag-1, OX1R antag-2, CHO parental Ca)
COc1ccc(N(CC(=O)NCCSc2ccccc2)S(=O)(=O)c2ccccc2)c(OC)c1	TAAR1 antagonist 58.7 | TAAR1 nonsel count 32.6 | TAAR1 ant conf 54.6 | Ga16 ag counter inactive | TAAR1 ag count inactive
C[C@H](CO)N1C[C@H](C)[C@@H](CN(C)C(=O)Nc2ccc(C(F)(F)F)cc2)Oc2c(NC(=O)Nc3ccccc3)cccc2C1=O	none
COC(=O)Nc1sc2c(c1C(=O)NCc1ccco1)CCCC2	TAAR1 antagonist 106.6 | TAAR1 nonsel count inactive | TAAR1 ant conf inactive | Ga16 ag counter inactive | TAAR1 ag count inactive
Cc1ccc(SCC(=O)Nc2cccc(-c3nnc(-c4ccco4)o3)c2)cc1	TAAR1 antagonist 64.7 | TAAR1 nonsel count 37.7 | TAAR1 ant conf 52.5 | Ga16 ag counter inactive | TAAR1 ag count inactive
COc1ccc(-c2cc(C(=O)Nc3cc(C)on3)c3ccccc3n2)c(OC)c1	none
CCc1nnc(NC(=O)CN2CCC(O)(c3ccccc3OC)CC2)s1	none
COc1ccc(-c2cc(C(=O)Nc3cccc(S(=O)(=O)NCc4ccco4)c3)c3ccccc3n2)cc1OC	TAAR1 antagonist 75 | TAAR1 nonsel count 37 | TAAR1 ant conf 57 | Ga16 ag counter inactive | TAAR1 ag count inactive
COc1cc(CNC[C@H]2O[C@@H](n3ccc(N)nc3=O)[C@H](O)[C@@H]2O)ccc1OCc1ccc(C)cc1	none (no result: OX1R antag-1, OX1R antag-2, CHO parental Ca)
O=C(Nc1ccc(N2CCN(C(=O)c3ccc(Cl)cc3)CC2)cc1)c1ccc2c(c1)OCCO2	TAAR1 antagonist 58 | TAAR1 nonsel count 44 | TAAR1 ant conf 49 | Ga16 ag counter inactive | TAAR1 ag count inactive
CCOP(=O)(OCC)C(NC(=O)c1cccs1)c1ccccc1 (stereo unspecified)	none
NC(=O)C1CCN(C(=O)c2cc(-c3ccccc3Cl)nc3ccccc23)CC1	none
COCCN1Cc2cc(C(=O)OC)c3c(c2C1=O)c1cc(F)ccc1n3C(=O)c1ccccc1	TAAR1 antagonist 74.0 (no result: OX1R antag-1, OX1R antag-2, CHO parental Ca) | TAAR1 nonsel count 32.3 | TAAR1 ant conf 49.3 | Ga16 ag counter inactive | TAAR1 ag count inactive
CCOC(=O)CCc1nc2ccccc2[nH]1	none
CCc1nc2ccc(C(=O)NCCCN3CCN(c4ccccc4F)CC3)cc2nc1CC	none
CC(C)CN1CCC(=O)N([C@H](CSc2ccccc2)Cc2ccccc2)CC1	TAAR1 antagonist 53.1 | TAAR1 nonsel count inactive | TAAR1 ant conf inactive | Ga16 ag counter inactive | TAAR1 ag count inactive
Cc1cccc(NC(=O)/C(C#N)=C/c2cccc([N+](=O)[O-])c2)n1	none
COc1ccc(OC)c(NC(=O)Nc2nnc([C@@H]3O[C@H](CO)[C@@H](O)[C@H]3O)s2)c1	none (no result: OX1R antag-1, OX1R antag-2, CHO parental Ca)
Cc1cc(NC(=O)c2ccc(N3CCCC3)c([N+](=O)[O-])c2)no1	none
Cc1c(C(=O)N(Cc2ccccc2)C(C)C)oc2ccc(S(=O)(=O)N3CCOCC3)cc12	TAAR1 antagonist 79.9 | TAAR1 nonsel count 32.7 | TAAR1 ant conf 60.8 | Ga16 ag counter 13.5 | TAAR1 ag count inactive
O=C(Cc1ccc(F)cc1)Nc1nc(-c2ccc(F)c(F)c2)cs1	TAAR1 antagonist 73.6 (no result: OX1R antag-1, OX1R antag-2, CHO parental Ca) | TAAR1 nonsel count 34.2 | TAAR1 ant conf inactive | Ga16 ag counter inactive | TAAR1 ag count inactive
Cc1ccc(-c2nn(-c3cccc(F)c3)cc2CNCc2cccnc2)o1	TAAR1 antagonist 66.0 | TAAR1 nonsel count 30.7 | TAAR1 ant conf inactive | Ga16 ag counter inactive | TAAR1 ag count inactive
COc1ccc(OC)c(C2=NS(=O)(=O)N(C)C(C(=O)Nc3ccc(F)cc3F)=C2)c1	none
COc1ccc(C2CC(=O)C(c3ccccc3OC)=CN2Cc2ccccc2)cc1 (stereo unspecified)	TAAR1 antagonist 56.3 (no result: OX1R antag-1, OX1R antag-2, CHO parental Ca) | TAAR1 nonsel count inactive | TAAR1 ant conf inactive | Ga16 ag counter inactive | TAAR1 ag count inactive
O=C(OCC(=O)N(Cc1ccccc1)Cc1ccccc1)c1ccccc1NCCO	TAAR1 antagonist 69.9 | TAAR1 nonsel count 34.5 | TAAR1 ant conf 51.3 | Ga16 ag counter inactive | TAAR1 ag count inactive
CCOC(=O)CN1C(=O)[C@]2(OCCC=C[C@H]2C)c2ccccc21	none (no result: OX1R antag-1, OX1R antag-2, CHO parental Ca)
O=C1N(Cc2ccccc2)CC2(Br)COCOC12O (stereo unspecified)	none (no result: OX1R antag-1, OX1R antag-2, CHO parental Ca)
N#Cc1cc2c(=O)n3ccccc3nc2n(Cc2cccnc2)c1=O	none
CC1(C(=O)Nc2cccc3ccccc23)CCN1C(=O)Cc1ccc(Cl)cc1Cl (stereo unspecified)	none (no result: OX1R antag-1, OX1R antag-2, CHO parental Ca)
COCCN1Cc2cc(C(=O)OC)c3c(c2C1=O)c1cc(OC)ccc1n3C(=O)c1ccccc1	TAAR1 antagonist 74.3 (no result: OX1R antag-1, OX1R antag-2, CHO parental Ca) | TAAR1 nonsel count 34.2 | TAAR1 ant conf 58.1 | Ga16 ag counter inactive | TAAR1 ag count inactive
Cc1cc(N2CCNC[C@H]2C)ccc1N1CCN(Cc2ccccc2)[C@H](C)C1	none (no result: OX1R antag-1, OX1R antag-2, CHO parental Ca)
Cc1ccc2cccc(OCC(=O)Nc3cccc(S(=O)(=O)N4CCCC4)c3)c2n1	TAAR1 antagonist 74.5 | TAAR1 nonsel count 33.6 | TAAR1 ant conf 56.8 | Ga16 ag counter inactive | TAAR1 ag count inactive
O=[N+]([O-])c1ccc(C2Oc3ccccc3C3CC(c4ccccc4)=NN32)s1 (stereo unspecified)	none (no result: TAAR1 antagonist, TAAR1 agonist)
Cc1ccc(CSCCNC(=O)/C=C/c2ccccc2Cl)cc1	TAAR1 antagonist 52 | TAAR1 nonsel count 25 | TAAR1 ant conf inactive | Ga16 ag counter inactive | TAAR1 ag count inactive
O=C1c2ccccc2C(c2nnnn2Cc2ccccc2)N1CCc1c[nH]c2ccccc12 (stereo unspecified)	TAAR1 antagonist 72.0 (no result: OX1R antag-1, OX1R antag-2, CHO parental Ca) | TAAR1 nonsel count 39.5 | TAAR1 ant conf 61.7 | Ga16 ag counter inactive | TAAR1 ag count inactive
O=C(CSc1ccccc1C(=O)NCc1ccccc1)NC1CCCCCCC1	TAAR1 antagonist 54.5 | TAAR1 nonsel count inactive | TAAR1 ant conf inactive | Ga16 ag counter inactive | TAAR1 ag count inactive
COc1ccc(NC(=O)C[C@H]2C(=O)N(c3ccc(OC)cc3)C[C@@H]2C)cc1	none (no result: OX1R antag-1, OX1R antag-2, CHO parental Ca)
